Measurements published in paper PMC7368294 (Proceedings of the National Academy of Sciences of the …, 2020).

Assays:
Dα1/Dα2/Dβ1 nAChR [1] = molecular target: T1, Dα1/Dα2/Dβ1 nAChR (Drosophila melanogaster, UniProt P04755+P09478+P17644); test: two-electrode voltage clamp of Xenopus oocytes, agonist concentration-response; type: cell-based
T1 sequence (P09478 22-567): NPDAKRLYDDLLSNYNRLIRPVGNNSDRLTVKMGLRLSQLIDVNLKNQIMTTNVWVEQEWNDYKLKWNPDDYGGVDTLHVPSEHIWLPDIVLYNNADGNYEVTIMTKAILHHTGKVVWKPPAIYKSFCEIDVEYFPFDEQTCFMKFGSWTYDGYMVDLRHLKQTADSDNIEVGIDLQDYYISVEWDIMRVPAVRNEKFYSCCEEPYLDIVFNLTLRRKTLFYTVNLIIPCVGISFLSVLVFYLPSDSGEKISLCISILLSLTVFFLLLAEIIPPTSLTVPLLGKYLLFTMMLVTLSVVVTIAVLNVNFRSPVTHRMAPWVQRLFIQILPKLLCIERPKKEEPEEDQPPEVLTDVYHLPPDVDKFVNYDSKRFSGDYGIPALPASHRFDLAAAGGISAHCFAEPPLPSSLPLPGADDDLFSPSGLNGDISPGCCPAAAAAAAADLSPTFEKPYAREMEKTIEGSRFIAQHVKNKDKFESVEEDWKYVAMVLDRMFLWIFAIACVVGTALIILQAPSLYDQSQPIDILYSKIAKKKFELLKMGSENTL
T1 sequence (P17644 22-576): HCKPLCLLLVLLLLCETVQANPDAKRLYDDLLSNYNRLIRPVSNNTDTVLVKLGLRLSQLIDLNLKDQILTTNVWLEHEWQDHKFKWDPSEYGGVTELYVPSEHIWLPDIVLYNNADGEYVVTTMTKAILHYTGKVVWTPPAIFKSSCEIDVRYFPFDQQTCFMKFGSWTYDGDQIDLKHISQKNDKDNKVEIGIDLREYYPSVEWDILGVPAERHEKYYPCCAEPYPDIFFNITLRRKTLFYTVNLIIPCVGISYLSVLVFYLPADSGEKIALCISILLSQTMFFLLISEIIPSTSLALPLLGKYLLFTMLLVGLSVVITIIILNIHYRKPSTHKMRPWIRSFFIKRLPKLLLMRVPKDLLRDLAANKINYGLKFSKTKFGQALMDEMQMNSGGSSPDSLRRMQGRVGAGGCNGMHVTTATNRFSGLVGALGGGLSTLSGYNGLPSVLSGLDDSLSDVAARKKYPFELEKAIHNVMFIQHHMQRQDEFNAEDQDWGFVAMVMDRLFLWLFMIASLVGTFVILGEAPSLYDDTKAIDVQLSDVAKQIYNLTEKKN
T1 sequence (P04755 25-521): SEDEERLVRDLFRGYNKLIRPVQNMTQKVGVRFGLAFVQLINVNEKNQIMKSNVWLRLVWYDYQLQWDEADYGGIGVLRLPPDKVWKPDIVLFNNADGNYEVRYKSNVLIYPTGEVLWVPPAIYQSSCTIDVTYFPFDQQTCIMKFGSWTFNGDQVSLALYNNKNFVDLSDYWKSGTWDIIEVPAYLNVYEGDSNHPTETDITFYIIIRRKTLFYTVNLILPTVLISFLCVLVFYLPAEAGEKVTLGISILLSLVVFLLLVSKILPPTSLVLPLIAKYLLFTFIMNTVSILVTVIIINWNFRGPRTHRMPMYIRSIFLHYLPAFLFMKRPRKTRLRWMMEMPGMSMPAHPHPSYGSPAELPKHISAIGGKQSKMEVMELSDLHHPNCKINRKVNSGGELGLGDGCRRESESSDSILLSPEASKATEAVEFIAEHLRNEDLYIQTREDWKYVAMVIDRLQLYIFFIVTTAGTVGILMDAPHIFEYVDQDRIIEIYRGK

Dα1/Dβ1/Dβ2 nAChR [2] = molecular target: T2, Dα1/Dβ1/Dβ2 nAChR (Drosophila melanogaster, UniProt P04755+P09478+P25162); test: as above; type: cell-based
T2 sequence (P09478 22-567): T1 sequence (P09478 22-567)
T2 sequence (P04755 25-521): T1 sequence (P04755 25-521)
T2 sequence (P25162 19-519): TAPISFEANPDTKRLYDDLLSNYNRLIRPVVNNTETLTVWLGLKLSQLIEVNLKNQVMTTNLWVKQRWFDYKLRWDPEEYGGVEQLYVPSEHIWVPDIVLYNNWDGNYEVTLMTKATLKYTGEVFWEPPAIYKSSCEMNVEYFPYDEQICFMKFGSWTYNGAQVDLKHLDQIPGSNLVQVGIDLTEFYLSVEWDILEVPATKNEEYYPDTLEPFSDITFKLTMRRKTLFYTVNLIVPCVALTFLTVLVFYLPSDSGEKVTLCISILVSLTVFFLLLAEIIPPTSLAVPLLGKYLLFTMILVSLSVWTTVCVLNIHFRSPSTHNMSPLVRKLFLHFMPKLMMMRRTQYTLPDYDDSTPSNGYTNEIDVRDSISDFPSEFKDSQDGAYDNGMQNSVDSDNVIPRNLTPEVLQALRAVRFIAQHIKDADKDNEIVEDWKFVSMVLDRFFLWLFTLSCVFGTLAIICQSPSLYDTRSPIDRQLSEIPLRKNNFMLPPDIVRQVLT

Dα1/Dβ1 nAChR [3] = molecular target: T3, Dα1/Dβ1 nAChR (Drosophila melanogaster, UniProt P04755+P09478); test: cell-based; design: species or system Xenopus laevis oocytes
T3 sequence (P09478 22-567): T1 sequence (P09478 22-567)
T3 sequence (P04755 25-521): T1 sequence (P04755 25-521)

Dα1/Dβ1 nAChR [4] = molecular target: T3, Dα1/Dβ1 nAChR; test: two-electrode voltage clamp of Xenopus oocytes, agonist concentration-response; type: cell-based
Outline: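 Oocytes were collagenase-defolliculated, injected with subunit and cofactor cRNAs (100 ng⋅μL−1 each) and kept 3–7 d at 16 °C. Cells were clamped at −100 mV and perfused with saline containing 0.5 μM atropine. Agonists were applied 5 s at 3-min intervals after stable 100 μM ACh responses. Peak currents were normalized to 100 μM ACh and Hill-fitted. n = 5, ≥2 frogs; DMSO <0.1%.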

Dα1/Dα2/Dβ1 nAChR [5] = molecular target: T1, Dα1/Dα2/Dβ1 nAChR; test: cell-based; design: species or system Xenopus laevis oocytes
Dα1/Dβ1/Dβ2 nAChR [6] = molecular target: T2, Dα1/Dβ1/Dβ2 nAChR; test: cell-based; design: species or system Xenopus laevis oocytes
Dα1/Dα2/Dβ1/Dβ2 nAChR = Dα1/Dα2/Dβ1/Dβ2 nAChR (Drosophila melanogaster, UniProt P04755+P09478+P17644+P25162); test: cell-based; design: species or system Xenopus laevis oocytes

SMILES	EC50 (Dα1/Dα2/Dβ1 nAChR [1])	EC50 (Dα1/Dβ1/Dβ2 nAChR [2])	EC50 (Dα1/Dβ1 nAChR [3])	EC50 (Dα1/Dβ1 nAChR [4])	EC50 (Dα1/Dα2/Dβ1 nAChR [5])	EC50 (Dα1/Dβ1/Dβ2 nAChR [6])	EC50 (Dα1/Dα2/Dβ1/Dβ2 nAChR)
O=[N+]([O-])NC1=NCCN1Cc1ccc(Cl)nc1 [imidacloprid]	0.407 µM	0.107 µM	0.174 µM	–	–	–	–
CN/C(=N\[N+](=O)[O-])NCc1cnc(Cl)s1 [clothianidin]	–	–	–	0.0617 µM	2.95 µM	0.219 µM	0.309 µM
N#C/N=C1\SCCN1Cc1ccc(Cl)nc1 [thiacloprid]	0.234 µM	0.0186 µM	–	0.0229 µM	–	–	–
